Test results taken from ChEMBL document CHEMBL5316289, “Structure-Based Rational Design of Small α-Helical Peptides with Broad-Spectrum Activity against Multidrug-Resistant Pathogens” (J Med Chem, 2023).
Values joined by “and” are separate entries in the source; they are usually repeats but may differ in a detail not shown here. Equal values may be shown once.

Key:
Type in all cases: functional
Staphylococcus aureus [1] = test: Antibacterial activity against Staphylococcus aureus ATCC 29213 assessed as inhibition of bacterial growth incubated for 24 hrs by CLSI based broth microdilution method
Klebsiella pneumoniae = test: Antibacterial activity against Klebsiella pneumoniae ATCC BAA 1705 assessed as inhibition of bacterial growth incubated for 24 hrs by CLSI based broth microdilution method; details: read-out: MIC
Staphylococcus aureus [2] = test: Antibacterial activity against methicillin resistant Staphylococcus aureus ATCC BAA 1556 assessed as inhibition of bacterial growth incubated for 24 hrs by CLSI based broth microdilution method
Escherichia coli [3] = test: Antibacterial activity against Escherichia coli ATCC 25922 assessed as inhibition of bacterial growth incubated for 24 hrs by CLSI based broth microdilution method
Pseudomonas aeruginosa = test: Antibacterial activity against Pseudomonas aeruginosa […] assessed as inhibition of bacterial growth incubated for 24 hrs by CLSI based broth microdilution method
Escherichia coli [4] = test: Antibacterial activity against Escherichia coli ATCC 25922 assessed as fold increase in MIC incubated for 24 hrs in presence of Na+ ions by CLSI based broth microdilution method
In short: (§1)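 E. coli MICs by CLSI broth microdilution in cation-adjusted Mueller Hinton broth. […] Inoculum was 10^6 CFU/mL with 2-fold serial peptide dilutions, incubated 24 h at 37 °C. MIC is the lowest concentration inhibiting growth. Three independent assays, each in triplicate.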

Escherichia coli [5] = test: Antibacterial activity against Escherichia coli ATCC 25922 assessed as fold increase in MIC incubated for 24 hrs in presence of Mg2+ ions by CLSI based broth microdilution method; in short: as §1
Staphylococcus aureus [6] = test: Antibacterial activity against methicillin resistant Staphylococcus aureus ATCC BAA 1556 assessed as fold increase in MIC incubated for 24 hrs in presence of Mg2+ ions by CLSI based broth microdilution method
In short: (§2)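 CLSI broth microdilution. Overnight cultures diluted in cation-adjusted Mueller Hinton broth to 10^6 CFU/mL, mixed 1:1 with 2-fold serial peptide dilutions, 24 h at 37 °C. […] MIC is the lowest concentration inhibiting growth. Three independent assays in triplicate.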

Staphylococcus aureus [7] = test: Antibacterial activity against methicillin resistant Staphylococcus aureus ATCC BAA 1556 assessed as fold increase in MIC incubated for 24 hrs in presence of NH4+ ions by CLSI based broth microdilution method; in short: as §2
Escherichia coli [8] = test: Antibacterial activity against Escherichia coli ATCC 25922 assessed as fold increase in MIC incubated for 24 hrs in presence of NH4+ ions by CLSI based broth microdilution method; in short: as §1
Escherichia coli [9] = test: Antibacterial activity against Escherichia coli ATCC 25922 assessed as fold increase in MIC incubated for 24 hrs in presence of K+ ions by CLSI based broth microdilution method; in short: as §1
Staphylococcus aureus [10] = test: Antibacterial activity against methicillin resistant Staphylococcus aureus ATCC BAA 1556 assessed as fold increase in MIC incubated for 24 hrs in presence of Na+ ions by CLSI based broth microdilution method; in short: as §2
Staphylococcus aureus [11] = test: Antibacterial activity against methicillin resistant Staphylococcus aureus ATCC BAA 1556 assessed as fold increase in MIC incubated for 24 hrs in presence of Ca2+ ions by CLSI based broth microdilution method; in short: as §2
Staphylococcus aureus [12] = test: Antibacterial activity against methicillin resistant Staphylococcus aureus ATCC BAA 1556 assessed as fold increase in MIC incubated for 24 hrs in presence of K+ ions by CLSI based broth microdilution method; in short: as §2
Escherichia coli [13] = test: Antibacterial activity against Escherichia coli ATCC 25922 assessed as fold increase in MIC incubated for 24 hrs in presence of Ca2+ ions by CLSI based broth microdilution method; in short: as §1

H-RAWRRWARAW-NH2
MIC (Staphylococcus aureus [1]): > 100 µg/mL and > 70.7 µM
MIC (Klebsiella pneumoniae): > 100 µg/mL
MIC (Staphylococcus aureus [2]): > 100 µg/mL and > 70.7 µM
MIC (Escherichia coli [3]): > 100 µg/mL and > 70.7 µM
MIC (Pseudomonas aeruginosa): > 100 µg/mL

H-WRRWWRR-NH2
MIC (Staphylococcus aureus [1]): 100 µg/mL
MIC (Klebsiella pneumoniae): > 100 µg/mL
MIC (Staphylococcus aureus [2]): 100 µg/mL
MIC (Escherichia coli [3]): > 100 µg/mL and > 83.3 µM
MIC (Pseudomonas aeruginosa): > 100 µg/mL

H-RWWRRWR-NH2
MIC (Staphylococcus aureus [1]): 100 µg/mL
MIC (Klebsiella pneumoniae): > 100 µg/mL
MIC (Staphylococcus aureus [2]): 100 µg/mL
MIC (Escherichia coli [3]): > 100 µg/mL and > 83.3 µM
MIC (Pseudomonas aeruginosa): > 100 µg/mL

H-RWWRRAWAR-NH2
MIC (Staphylococcus aureus [1]): > 100 µg/mL and > 74.5 µM
MIC (Klebsiella pneumoniae): > 100 µg/mL
MIC (Staphylococcus aureus [2]): > 100 µg/mL and > 74.5 µM
MIC (Escherichia coli [3]): > 100 µg/mL and > 74.5 µM
MIC (Pseudomonas aeruginosa): > 100 µg/mL

H-RAWRRWWARA-NH2
MIC (Staphylococcus aureus [1]): > 100 µg/mL and > 70.7 µM
MIC (Klebsiella pneumoniae): > 100 µg/mL
MIC (Staphylococcus aureus [2]): > 100 µg/mL and > 70.7 µM
MIC (Escherichia coli [3]): > 100 µg/mL and > 70.7 µM
MIC (Pseudomonas aeruginosa): > 100 µg/mL

H-RRWRRWW-NH2
MIC (Staphylococcus aureus [1]): 100 µg/mL
MIC (Klebsiella pneumoniae): > 100 µg/mL
MIC (Staphylococcus aureus [2]): 100 µg/mL
MIC (Escherichia coli [3]): > 100 µg/mL and > 83.3 µM
MIC (Pseudomonas aeruginosa): > 100 µg/mL

H-WRRWARRW-NH2
MIC (Staphylococcus aureus [1]): > 100 µg/mL and > 78.7 µM
MIC (Klebsiella pneumoniae): > 100 µg/mL
MIC (Staphylococcus aureus [2]): > 100 µg/mL and > 78.7 µM
MIC (Escherichia coli [3]): > 100 µg/mL and > 78.7 µM
MIC (Pseudomonas aeruginosa): > 100 µg/mL

H-KWIKKWIKWWKK-NH2
fold change (FC) (Escherichia coli [4]): 2
fold change (FC) (Escherichia coli [5]): 2
fold change (FC) (Staphylococcus aureus [6]): 2
fold change (FC) (Staphylococcus aureus [7]): 2
fold change (FC) (Escherichia coli [8]): 2
fold change (FC) (Escherichia coli [9]): 2
fold change (FC) (Staphylococcus aureus [10]): 2
fold change (FC) (Staphylococcus aureus [11]): 2
fold change (FC) (Staphylococcus aureus [12]): 2
fold change (FC) (Escherichia coli [13]): 2

Ac-KWAKKWAKWWKK-NH2
MIC (Klebsiella pneumoniae): 100 µg/mL
MIC (Staphylococcus aureus [2]): 100 µg/mL
MIC (Escherichia coli [3]): 100 µg/mL
MIC (Pseudomonas aeruginosa): 100 µg/mL

H-RWRRWWR-NH2
MIC (Staphylococcus aureus [1]): 100 µg/mL
MIC (Klebsiella pneumoniae): > 100 µg/mL
MIC (Staphylococcus aureus [2]): 100 µg/mL
MIC (Escherichia coli [3]): > 100 µg/mL and > 83.3 µM
MIC (Pseudomonas aeruginosa): > 100 µg/mL

H-KWAKKWAKWWKK-NH2
MIC (Staphylococcus aureus [1]): 100 µg/mL
MIC (Klebsiella pneumoniae): > 100 µg/mL
MIC (Staphylococcus aureus [2]): 100 µg/mL
MIC (Escherichia coli [3]): > 100 µg/mL and > 59.8 µM
MIC (Pseudomonas aeruginosa): > 100 µg/mL

H-RWWRRAWR-NH2
MIC (Staphylococcus aureus [1]): > 100 µg/mL and > 78.7 µM
MIC (Klebsiella pneumoniae): > 100 µg/mL
MIC (Staphylococcus aureus [2]): > 100 µg/mL and > 78.7 µM
MIC (Escherichia coli [3]): > 100 µg/mL and > 78.7 µM
MIC (Pseudomonas aeruginosa): > 100 µg/mL

H-RWWRRWAR-NH2
MIC (Staphylococcus aureus [1]): > 100 µg/mL and > 78.7 µM
MIC (Klebsiella pneumoniae): > 100 µg/mL
MIC (Staphylococcus aureus [2]): > 100 µg/mL and > 78.7 µM
MIC (Escherichia coli [3]): > 100 µg/mL and > 78.7 µM
MIC (Pseudomonas aeruginosa): > 100 µg/mL

Ac-RWIRRWIRWWR-NH2
MIC (Klebsiella pneumoniae): 100 µg/mL
MIC (Escherichia coli [3]): 100 µg/mL

H-RWARRWWRA-NH2
MIC (Staphylococcus aureus [1]): > 100 µg/mL and > 74.5 µM
MIC (Klebsiella pneumoniae): > 100 µg/mL
MIC (Staphylococcus aureus [2]): > 100 µg/mL and > 74.5 µM
MIC (Escherichia coli [3]): > 100 µg/mL and > 74.5 µM
MIC (Pseudomonas aeruginosa): > 100 µg/mL

H-ARRWWRRW-NH2
MIC (Staphylococcus aureus [1]): 100 µg/mL
MIC (Klebsiella pneumoniae): > 100 µg/mL
MIC (Staphylococcus aureus [2]): 100 µg/mL and > 78.7 µM
MIC (Escherichia coli [3]): > 100 µg/mL and > 78.7 µM
MIC (Pseudomonas aeruginosa): > 100 µg/mL

H-RWARRAWRAW-NH2
MIC (Staphylococcus aureus [1]): > 100 µg/mL and > 70.7 µM
MIC (Klebsiella pneumoniae): > 100 µg/mL
MIC (Staphylococcus aureus [2]): > 100 µg/mL and > 70.7 µM
MIC (Escherichia coli [3]): > 100 µg/mL and > 70.7 µM
MIC (Pseudomonas aeruginosa): > 100 µg/mL

H-RWIRRWIRWWRR-NH2
fold change (FC) (Escherichia coli [4]): 2
fold change (FC) (Escherichia coli [5]): 2
fold change (FC) (Staphylococcus aureus [6]): 2
fold change (FC) (Staphylococcus aureus [7]): 2
fold change (FC) (Escherichia coli [8]): 2
MIC (Klebsiella pneumoniae): 12.5 µg/mL
fold change (FC) (Escherichia coli [9]): 2
fold change (FC) (Staphylococcus aureus [10]): 2
fold change (FC) (Staphylococcus aureus [11]): 2
fold change (FC) (Staphylococcus aureus [12]): 2
fold change (FC) (Escherichia coli [13]): 2
